The results in this text go back to ChEMBL document CHEMBL4765371, “Synthesis and evaluation of Na/K-ATP-ase inhibiting and cytotoxic in vitro activities of oleandrigenin and its selected 17β-(butenolidyl)- and 17β-(3-furyl)- analogues” (Eur J Med Chem, 2020).

SMILES strings stand for the structures. Activity calls are given as the source filed them. The calls are words filed in the database; no cut-off is given here.

For one assay, the species on record is Sus scrofa. Nature of the assay: Inhibition of porcine kidney Na+/K+ ATPase at 50 uM assessed as enzyme residual activity using ATP as substrate incubated for 2 mins followed by substrate addition and measured after 6 mins (reference value: 100 +/-3.16%). The class given is tissue-based. The following applies: time 8.0 min.
The subject of assay [1] is HeLa. Nature of the assay: Cytotoxicity against human HeLa cells assessed as reduction in cell viability incubated for 72 hrs by resazurin assay. The class given is functional, cell-based. The essentials:
(§1)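 Cells (CEM, HeLa, MCF7, BJ fibroblasts) exposed to compounds for 72 h, viability read by resazurin staining. Values are means ± SD from at least three independent experiments run in triplicate.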
On the technique in general: The colour change of resazurin is a common sign of viable cells or microbes.

For another assay, the system named is BJ. Nature of the assay: Cytotoxicity against human BJ cells assessed as reduction in cell viability incubated for 72 hrs by resazurin assay. The format is cell-based. The essentials: as §1
For the next assay, the system named is CCRF-CEM. Nature of the assay: Cytotoxicity against human CEM cells assessed as reduction in cell viability incubated for 72 hrs by resazurin assay. The class given is functional, cell-based. In short, it runs like this: as §1
The next assay relates to MCF7. Nature of the assay: Cytotoxicity against human MCF7 cells assessed as reduction in cell viability incubated for 72 hrs by resazurin assay. The format is functional, cell-based. The note with it: MCF7, 72 h. In short, it runs like this: as §1
For assay [2], the system named is HeLa. Nature of the assay: Induction of cell cycle arrest in human HeLa cells assessed as increase in accumulation at G2/M phase at 1 uM incubated for 24 hrs by PI staining based flow cytometry analysis relative to control. The class given is functional. The essentials:
(§2)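 HeLa cells treated 24 h at 1 or 10 µM, then harvested, fixed and stained with propidium iodide. DNA content measured by flow cytometry and cells assigned to subG1 (apoptotic), G0/G1, S and G2/M. Compared with untreated and DMSO-only controls. Means of three independent experiments in triplicate; one-way ANOVA, p < 0.05.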
(A flow cytometer gives signals particle by particle.)

For assay [3], the system named is HeLa. Nature of the assay: Induction of apoptosis in human HeLa cells assessed as downregulation of Bcl2 protein expression at 1 to 10 uM incubated for 24 hrs by Western blotting analysis. The format is functional, cell-based. The following applies: dose 1-10 µM. In short, it runs like this: (§3)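 HeLa cells treated 24 h at 1 and 10 µM. Lysates resolved by SDS-PAGE and immunoblotted for PARP-1, caspase-7 zymogen and fragment, Mcl-1, Bcl-2, p53, phospho-Rb, total Rb, phospho-Src (Tyr416) and total Src. β-actin used as loading control. Compared with untreated controls; three repeats.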
For orientation: Immunoblotting shows a protein as a band on a membrane.

Assay [4] relates to HeLa. Nature of the assay: Induction of cell cycle arrest in human HeLa cells assessed as increase in accumulation at S phase at 1 to 10 uM incubated for 24 hrs by PI staining based flow cytometry analysis. The format is functional. The following applies: dose 1-10 µM. The essentials:
as §2

Assay [5] relates to HeLa. Nature of the assay: Induction of cell cycle arrest in human HeLa cells assessed as decrease in accumulation of cells at G0/G1 phase at 1 to 10 uM incubated for 24 hrs by PI staining based flow cytometry analysis relative to control. The class given is functional. The arrangement: scale not given: the % may be the effect or the level left. The following applies: dose 1-10 µM. In short, it runs like this: as §2

In assay [6] the test system is HeLa. Nature of the assay: Induction of cell cycle arrest in human HeLa cells assessed as increase in accumulation at G2/M phase at 10 uM incubated for 24 hrs by PI staining based flow cytometry analysis relative to control. The format is functional. The essentials: as §2
Assay [7] deals with HeLa. Nature of the assay: Downregulation of Src kinase activity in human HeLa cells assessed as decrease in Src kinase phosphorylation at Tyr416 residue at 1 uM incubated for 24 hrs by Western blotting analysis.
In assay [8] the test system is HeLa. Nature of the assay: Downregulation of p53 protein expression in human HeLa cells at 1 to 10 uM incubated for 24 hrs by Western blotting analysis. The format is functional, cell-based. The note with it: dose 1-10 µM. In short, it runs like this:
as §3

For assay [9], the system named is HeLa. Nature of the assay: Induction of cell cycle arrest in human HeLa cells assessed as increase in accumulation at subG1 phase at 1 to 10 uM incubated for 24 hrs by PI staining based flow cytometry analysis relative to control. The class given is functional. The note with it: dose 1-10 µM. In short, it runs like this: as §2
Assay [10] concerns HeLa. Nature of the assay: Induction of apoptosis in human HeLa cells assessed as increase in PARP-1 cleavage at 10 uM incubated for 24 hrs by Western blotting analysis. The format is functional, cell-based. The essentials:
as §3

Assay [11] deals with HeLa. Nature of the assay: Induction of apoptosis in human HeLa cells assessed as reduction in Rb level at 1 to 10 uM incubated for 24 hrs by Western blotting analysis. The format is functional, cell-based. The note with it: dose 1-10 µM. The essentials:
as §3

For assay [12], the system named is HeLa. Nature of the assay: Induction of apoptosis in human HeLa cells assessed as reduction in Rb phosphorylation at 1 uM incubated for 24 hrs by Western blotting analysis. The format is functional, cell-based. In short, it runs like this: as §3
For assay [13], the system named is HeLa. Nature of the assay: Induction of apoptosis in human HeLa cells assessed as increase in caspase 7 fragmentation at 1 to 10 uM incubated for 24 hrs by Western blotting analysis. The class given is functional, cell-based. The note with it: dose 1-10 µM. The essentials: as §3
Assay [14] has as its system HeLa. Nature of the assay: Effect on Src kinase protein expression in human HeLa cells at 1 uM incubated for 24 hrs by western blot analysis. The format is functional, cell-based. In short, it runs like this:
as §3

Assay [15] deals with HeLa. Nature of the assay: Induction of apoptosis in human HeLa cells assessed as downregulation of Mcl1 protein expression at 1 to 10 uM incubated for 24 hrs by Western blotting analysis. The class given is functional, cell-based. The note with it: dose 1-10 µM. The essentials: as §3
For assay [16], the system named is HeLa. Nature of the assay: Induction of apoptosis in human HeLa cells assessed as fold increase in caspase 3/7 activity at 1 to 10 uM incubated for 24 hrs by fluorescence based assay relative to control. The format is functional. The following applies: dose 1-10 µM.
The subject of assay [17] is HeLa. Nature of the assay: Induction of apoptosis in human HeLa cells assessed as reduction in Rb phosphorylation at 1 to 10 uM incubated for 24 hrs by Western blotting analysis. The format is functional, cell-based. The note with it: dose 1-10 µM. In short, it runs like this:
as §3

In assay [18] the test system is HeLa. Nature of the assay: Induction of apoptosis in human HeLa cells assessed as downregulation of Bcl2 protein expression at 1 uM incubated for 24 hrs by Western blotting analysis. The class given is functional, cell-based. In short, it runs like this: as §3

In the case of `CC(=O)O[C@H]1CC[C@@]2(C)[C@H](CC[C@@H]3[C@@H]2CC[C@]2(C)[C@@H](c4ccoc4)[C@@H](OC(C)=O)C[C@]32O)C1`, the Activity in the assay filed under Sus scrofa came to 79.9%. Moreover, the IC50 turned out to be 43.1 µM with HeLa [1], 6.2 µM with BJ, 14.2 µM in the assay on CCRF-CEM and 20.2 µM with MCF7.

On to `C[C@]12CC[C@H](O)C[C@H]1CC[C@@H]1[C@@H]2CC[C@]2(C)[C@@H](c3ccoc3)[C@@H](O)C[C@]12O`, for which the outcome in the assay with HeLa [2], with HeLa [3], in the assay on HeLa [4], in the assay with HeLa [6], in the assay on HeLa [10] and with HeLa [11] was Active. In addition, the outcome in the assay on HeLa [13] and in the assay with HeLa [15] was Active. For the same molecule, the Activity in the assay filed under Sus scrofa turned out to be 7.9%; in the assay with HeLa [5], 4.4%. For the same molecule, the inhibition result in the assay on HeLa [7] and with HeLa [8] was “Active” each time. In addition, the “fold change (FC)” value in the assay with HeLa [9] and in the assay with HeLa [16] was 2 throughout. In addition, the outcome in the assay on HeLa [12] and in the assay on HeLa [14] was inactive. Besides, the 50% inhibitory concentration (IC50) with HeLa [1] was found to be 14.5 µM; with BJ, 1.9 µM; in the assay with CCRF-CEM it was 3.6 µM; in the assay on MCF7, 10.6 µM.

Consider `CC(C)(C)[Si](C)(C)O[C@H]1CC[C@@]2(C)[C@H](CC[C@@H]3[C@@H]2CC[C@]2(C)[C@@H](c4ccoc4)[C@@H](O)C[C@]32O)C1`, for which, in the assay listed under Sus scrofa, the Activity came out at 15.1%. Besides, the IC50 came out at 26.7 µM with HeLa [1], 5.8 µM in the assay on BJ, 9.9 µM in the assay on CCRF-CEM and 19.4 µM with MCF7.

`CC(=O)O[C@H]1C[C@]2(O)[C@@H]3CC[C@@H]4C[C@@H](O[Si](C)(C)C(C)(C)C)CC[C@]4(C)[C@H]3CC[C@]2(C)[C@H]1C1=CC(=O)OC1`: in the assay listed under Sus scrofa, the Activity was found to be 79.3%. Further, the IC50 in the assay with HeLa [1] was found to be 34.1 µM; in the assay with BJ it was 10.6 µM; in the assay with CCRF-CEM it was 17.3 µM; in the assay on MCF7, 20.3 µM.

With `CC(=O)O[C@H]1C[C@]2(O)[C@@H]3CC[C@@H]4C[C@@H](O)CC[C@]4(C)[C@H]3CC[C@]2(C)[C@H]1c1ccoc1`, in the assay listed under Sus scrofa, the Activity turned out to be 42.4%. The IC50 stood at 14.2 µM in the assay with HeLa [1], 4 µM with BJ, 9.4 µM in the assay on CCRF-CEM and 16.1 µM in the assay on MCF7.

Take `CO[C@H]1C[C@H](O[C@H]2CC[C@@]3(C)[C@H](CC[C@@H]4[C@@H]3CC[C@]3(C)[C@@H](C5=CC(=O)OC5)[C@@H](OC(C)=O)C[C@]43O)C2)O[C@@H](C)[C@@H]1O`: the Activity in the assay filed under Sus scrofa came to 59.2%.

Consider `CC(C)(C)[Si](C)(C)O[C@H]1CC[C@@]2(C)[C@H](CC[C@@H]3[C@@H]2CC[C@]2(C)[C@@H](c4ccoc4)[C@@H](O)[C@H]4O[C@]342)C1`, for which the Activity in the assay listed under Sus scrofa was determined as 74.4%. The IC50 with HeLa [1] is 32.3 µM; in the assay on BJ, 16.3 µM; with CCRF-CEM, 34.7 µM; with MCF7, 14 µM.

Consider `CC(=O)O[C@H]1C[C@@]23O[C@@H]4OC(=O)C=C4[C@@H]1[C@@]2(C)CC[C@H]1[C@H]3CC[C@@H]2C[C@@H](O)CC[C@@]21C`, for which the Activity in the assay listed under Sus scrofa was determined as 83.9%. Besides, the IC50 in the assay with HeLa [1], with BJ, with CCRF-CEM and in the assay on MCF7 was greater than 50 µM in each case.

For `C[C@]12CC[C@H](O)C[C@H]1CC[C@@H]1[C@@H]2CC[C@]2(C)[C@@H](c3ccoc3)[C@@H](O)[C@H]3O[C@]132`, in the assay filed under Sus scrofa, the Activity was 75.5%. The concentration for half-maximal inhibition (IC50) in the assay on HeLa [1], in the assay on BJ, with CCRF-CEM and in the assay on MCF7 was greater than 50 µM each time.

Turning to `CC(=O)O[C@H]1C[C@]2(O)[C@@H]3CC[C@@H]4C[C@@H](O)CC[C@]4(C)[C@H]3CC[C@]2(C)[C@H]1C1=CC(=O)OC1`, the Activity worked out at 64.8% in the assay listed under Sus scrofa and 4.4% with HeLa [5]. The outcome in the assay with HeLa [17], in the assay with HeLa [10], in the assay with HeLa [11] and with HeLa [13] was Active. Further, in the assay on HeLa [8], the inhibition entry was “Active”. Also, the “fold change (FC)” value in the assay on HeLa [16] is listed as 2.

On to `CC(=O)O[C@H]1C[C@]2(O)[C@@H]3CC[C@@H]4C[C@@H](O[Si](C)(C)C(C)(C)C)CC[C@]4(C)[C@H]3CC[C@]2(C)[C@H]1c1ccoc1`, for which the Activity in the assay filed under Sus scrofa came to 69.1%. In addition, the IC50 with HeLa [1], in the assay with BJ, with CCRF-CEM and with MCF7 was greater than 50 µM throughout.

As to `CC(=O)O[C@H]1CC[C@@]2(C)[C@H](CC[C@@H]3[C@@H]2CC[C@]2(C)[C@@H](C4=CC(=O)OC4)[C@@H](OC(C)=O)C[C@]32O)C1` [GITOXIGENIN DIACETATE], the Activity with HeLa [2] amounted to 13.1%; in the assay listed under Sus scrofa it was 101%; in the assay on HeLa [5], 4.4%; in the assay with HeLa [6], 11.9%. The outcome in the assay with HeLa [4], in the assay with HeLa [18], in the assay with HeLa [17], in the assay on HeLa [10], in the assay on HeLa [11] and in the assay with HeLa [13] was Active. For the same molecule, the result in the assay with HeLa [15] was Active. For the same molecule, the inhibition result in the assay on HeLa [7] and in the assay with HeLa [8] was “Active” in each case. The “fold change (FC)” value in the assay on HeLa [9] and in the assay with HeLa [16] was 2 throughout. Moreover, the outcome in the assay on HeLa [14] was inactive. Also, the IC50 with HeLa [1] worked out at 1.1 µM; with BJ, 0.2 µM; in the assay with CCRF-CEM, 0.4 µM; in the assay with MCF7, 1.7 µM.

The IC50 is the concentration needed to halve the response being measured.
